From ChEMBL document CHEMBL1156308 (J Med Chem, 2010)

What was measured:
[1] = Biodistribution in baboon plasma at 170 mg, iv after 30 mins; type: ADME, organism-based; conditions: papio hamadryas, read-out: Drug uptake
Summary of the method: (§1)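 Anaesthetised baboons received [11C]-labelled drug i.v. (radial arm vein) by PET protocol. Arterial blood was drawn from a popliteal catheter every 5 s for 2 min, then at 2–90 min. Plasma activity is given as %ID/cc. µg/ml values were estimated from the human daily dose per kg scaled to a 17 kg baboon, assuming signal comes from intact drug.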

[2] = Biodistribution in baboon kidney cortex at 170 mg, iv after 60 mins; type: ADME, organism-based; conditions: papio hamadryas, read-out: Drug uptake
Summary of the method: (§2)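 Micro-dose [11C]-labelled drug given i.v. via a radial arm vein to baboons anaesthetised with ketamine (10 mg/kg i.m.), then maintained on oxygen, nitrous oxide and isoflurane (1–4%). Torso PET regions of interest were drawn by hand to give time-activity curves in %ID/cc. µg/ml values were estimated assuming a 10 mg/kg dose, a 17 kg baboon and signal coming from intact drug.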

[3] = Biodistribution in baboon lung at 170 mg, iv after 15 mins; type: ADME, organism-based; conditions: papio hamadryas, read-out: Drug uptake; summary of the method: as §2
[4] = Biodistribution in baboon Liver at 170 mg, iv after 30 mins; type: ADME, organism-based; conditions: papio hamadryas, read-out: Drug uptake; summary of the method: as §2
[5] = Biodistribution in baboon gallbladder at 170 mg, iv after 15 mins; type: ADME, organism-based, Gall bladder; conditions: papio hamadryas, read-out: Drug uptake; summary of the method: as §2
[6] = Biodistribution in baboon whole brain at 170 mg, iv after 90 mins; type: ADME, organism-based; conditions: papio hamadryas, read-out: Drug uptake
Summary of the method: (§3)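 Brain PET ran 90 min after i.v. [11C]-labelled drug in anaesthetised baboons. Whole-brain regions of interest gave time-activity curves in %ID/cc. µg/ml values were estimated from baboon weight (17 kg) and the recommended human daily dose per kg, assuming signal comes from intact drug.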

[7] = Biodistribution in baboon kidney medulla at 170 mg, iv after 90 mins; type: ADME, organism-based; conditions: papio hamadryas, read-out: Drug uptake; summary of the method: as §2
[8] = Biodistribution in baboon kidney medulla at 170 mg, iv after 15 mins; type: ADME, organism-based; conditions: papio hamadryas, read-out: Drug uptake; summary of the method: as §2
[9] = Biodistribution in baboon kidney cortex at 170 mg, iv after 15 mins; type: ADME, organism-based; conditions: papio hamadryas, read-out: Drug uptake; summary of the method: as §2
[10] = Biodistribution in baboon gallbladder at 170 mg, iv after 30 mins; type: ADME, organism-based, Gall bladder; conditions: papio hamadryas, read-out: Drug uptake; summary of the method: as §2
[11] = Biodistribution in baboon kidney cortex at 170 mg, iv after 90 mins; type: ADME, organism-based; conditions: papio hamadryas, read-out: Drug uptake; summary of the method: as §2
[12] = Biodistribution in baboon heart at 170 mg, iv after 15 mins; type: ADME, organism-based; conditions: papio hamadryas, read-out: Drug uptake; summary of the method: as §2
[13] = Biodistribution in baboon plasma at 170 mg, iv after 90 mins; type: ADME, organism-based; conditions: papio hamadryas, read-out: Drug uptake; summary of the method: as §1
[14] = Biodistribution in human lung at 108.7 mg, iv after 3 hrs; type: ADME, organism-based; conditions: read-out: Drug uptake
[15] = Biodistribution in baboon Liver at 170 mg, iv after 15 mins; type: ADME, organism-based; conditions: papio hamadryas, read-out: Drug uptake; summary of the method: as §2
[16] = Biodistribution in baboon lung at 170 mg, iv after 30 mins; type: ADME, organism-based; conditions: papio hamadryas, read-out: Drug uptake; summary of the method: as §2
[17] = Biodistribution in baboon plasma at 170 mg, iv after 15 mins; type: ADME, organism-based; conditions: papio hamadryas, read-out: Drug uptake; summary of the method: as §1
[18] = Biodistribution in baboon whole brain at 170 mg, iv after 30 mins; type: ADME, organism-based; conditions: papio hamadryas, read-out: Drug uptake; summary of the method: as §3
[19] = Biodistribution in baboon heart at 170 mg, iv after 30 mins; type: ADME, organism-based; conditions: papio hamadryas, read-out: Drug uptake; summary of the method: as §2
[20] = Biodistribution in baboon whole brain at 170 mg, iv after 60 mins; type: ADME, organism-based; conditions: papio hamadryas, read-out: Drug uptake; summary of the method: as §3
[21] = Biodistribution in baboon gallbladder at 170 mg, iv after 60 mins; type: ADME, organism-based, Gall bladder; conditions: papio hamadryas, read-out: Drug uptake; summary of the method: as §2
[22] = Biodistribution in baboon gallbladder at 170 mg, iv after 90 mins; type: ADME, organism-based, Gall bladder; conditions: papio hamadryas, read-out: Drug uptake; summary of the method: as §2
[23] = Biodistribution in baboon kidney medulla at 170 mg, iv after 30 mins; type: ADME, organism-based; conditions: papio hamadryas, read-out: Drug uptake; summary of the method: as §2
[24] = Biodistribution in baboon plasma at 170 mg, iv after 60 mins; type: ADME, organism-based; conditions: papio hamadryas, read-out: Drug uptake; summary of the method: as §1
[25] = Biodistribution in baboon Liver at 170 mg, iv after 90 mins; type: ADME, organism-based; conditions: papio hamadryas, read-out: Drug uptake; summary of the method: as §2
[26] = Biodistribution in baboon kidney medulla at 170 mg, iv after 60 mins; type: ADME, organism-based; conditions: papio hamadryas, read-out: Drug uptake; summary of the method: as §2
[27] = Biodistribution in baboon lung at 170 mg, iv after 60 mins; type: ADME, organism-based; conditions: papio hamadryas, read-out: Drug uptake; summary of the method: as §2
[28] = Biodistribution in baboon heart at 170 mg, iv after 90 mins; type: ADME, organism-based; conditions: papio hamadryas, read-out: Drug uptake; summary of the method: as §2
[29] = Biodistribution in baboon heart at 170 mg, iv after 60 mins; type: ADME, organism-based; conditions: papio hamadryas, read-out: Drug uptake; summary of the method: as §2
[30] = Biodistribution in baboon lung at 170 mg, iv after 90 mins; type: ADME, organism-based; conditions: papio hamadryas, read-out: Drug uptake; summary of the method: as §2
[31] = Biodistribution in baboon kidney cortex at 170 mg, iv after 30 mins; type: ADME, organism-based; conditions: papio hamadryas, read-out: Drug uptake; summary of the method: as §2
[32] = Biodistribution in baboon Liver at 170 mg, iv after 60 mins; type: ADME, organism-based; conditions: papio hamadryas, read-out: Drug uptake; summary of the method: as §2

CO[C@H]1/C=C/O[C@@]2(C)Oc3c(C)c(O)c4cc(c(/C=N/N5CCN([11CH3])CC5)c(O)c4c3C2=O)NC(=O)/C(C)=C\C=C\C(C)[C@H](O)[C@@H](C)[C@@H](O)[C@@H](C)[C@H](OC(C)=O)[C@@H]1C (some centres not stated)
concentration at 0.5 h [1]: 1.5 µg/mL | concentration at 1 h [2]: 0.43 µg/mL | concentration at 0.25 h [3]: 5.03 µg/mL | concentration at 0.5 h [4]: 276 µg/mL | concentration at 0.25 h [5]: 121 µg/mL | concentration at 1.5 h [6]: 1.21 µg/mL | concentration at 1.5 h [7]: 9.44 µg/mL | concentration at 0.25 h [8]: 36.4 µg/mL | concentration at 0.25 h [9]: 15.8 µg/mL | concentration at 0.5 h [10]: 586 µg/mL | concentration at 1.5 h [11]: 8.19 µg/mL | concentration at 0.25 h [12]: 7.28 µg/mL | concentration at 1.5 h [13]: 1.16 µg/mL | concentration at 3 h [14]: 1790 ng/g | concentration at 0.25 h [15]: 259 µg/mL | concentration at 0.5 h [16]: 2.83 µg/mL | concentration at 0.25 h [17]: 2.81 µg/mL | concentration at 0.5 h [18]: 1.09 µg/mL | concentration at 0.5 h [19]: 5.28 µg/mL | concentration at 1 h [20]: 0.912 µg/mL | concentration at 1 h [21]: 983 µg/mL | concentration at 1.5 h [22]: 1010 µg/mL | concentration at 0.5 h [23]: 11.6 µg/mL | concentration at 1 h [24]: 1.14 µg/mL | concentration at 1.5 h [25]: 300 µg/mL | concentration at 1 h [26]: 6.73 µg/mL | concentration at 1 h [27]: 2.53 µg/mL | concentration at 1.5 h [28]: 6.8 µg/mL | concentration at 1 h [29]: 1.93 µg/mL | concentration at 1.5 h [30]: 6.78 µg/mL | concentration at 0.5 h [31]: 6.34 µg/mL | concentration at 1 h [32]: 288 µg/mL
